Results from different studies.
Each line is one published result; the experiments were not run side by side.
Target: G protein-coupled receptor kinase 4 (GRK4, Homo sapiens, UniProt P32298)

Structure (SMILES)	test	setting	quantity	value
Cc1ccc(C(=O)Nc2ccc(CN3CCN(C)CC3)c(C(F)(F)F)c2)cc1C#Cc1cnc2cccnn12	enzyme activity, inhibitor	23.5 nM	remaining activity	96%
Cc1noc([C@H]2C[C@@H](c3ccc(C(F)(F)F)cc3)CN(C(=O)N3CCS(=O)(=O)C3)C2)n1	cell-free assay, competition with immobilised ligand	1 µM	remaining binding	99%
CN(C)C1CCN(CC#Cc2nn(C3CCCC3)c3nc(NCc4ccccc4)ncc23)C1 (stereo not shown)	enzyme activity, inhibitor, FRET	1 µM	inhibition	11%
COc1cc2ncnc(Nc3ccc(Oc4ccccc4)c(C)c3C)c2cc1OC	enzyme activity, inhibitor	1 µM	inhibition	-4%
CC(C)(C)c1nc2c(s1)c1nc(N)ncc1c1ccc(NS(=O)(=O)c3c(F)cccc3F)c(F)c12	enzyme activity, inhibitor, radiometric	1 µM	remaining activity	70%
CCN(CC)CCNC(=O)c1c(C)[nH]c(/C=C2\C(=O)Nc3ccc(F)cc32)c1C	cell-free assay	0.5 µM	remaining signal	75.8%
O=C(N[C@H]1CCCCC/C=C\C2C[C@@]2(C(=O)O)NC(=O)[C@@H]2C[C@@H](Oc3ccncc3)CN2C1=O)OC1CCCC1 (stereo partly shown)	binding, competition with immobilised ligand	1 µM	remaining binding	80%
O=C(Nc1cnn(-c2csc(C(=O)NC3COC3)c2)c1)Nc1ccccc1Cl	enzyme activity, inhibitor	5 µM	remaining activity	97%
O=C1Nc2ccc(Cl)cc2C1=Cc1cc(Cl)c(O)c(Cl)c1	cell-free assay	0.5 µM	remaining signal	108%
O=c1nc(-c2ccccn2)sc2ccccc12	binding, competition with immobilised ligand	1 µM	remaining binding	100%
CC(C)(O)[C@H]1CC[C@H](Nc2ccc3ncc(-c4cccc(C(F)(F)F)c4)n3n2)CC1	enzyme activity, inhibitor	1 µM	remaining activity	96.5%
C[C@H](c1ccc(F)cc1)N(Cc1cccc(C(=O)O)c1)C(=O)c1cnc2ccccc2c1	cell-free assay, competition with immobilised ligand	1 µM	remaining binding	100%
CS(=O)(=O)CCNCc1ccc(-c2ccc3ncnc(Nc4ccc(OCc5cccc(F)c5)c(Cl)c4)c3c2)o1	cell-free assay	0.5 µM	remaining signal	90.3%
